In ChEMBL document CHEMBL3808334, “Synthesis and in vitro evaluation of novel triazine analogues as anticancer agents and their interaction studies with bovine serum albumin” (Eur J Med Chem, 2016):

Key:
SR = assay: Growth inhibition of human SR cells assessed as cell growth at 10 uM incubated for 48 hrs by sulforhodamine B assay; assay type: functional; conditions: read-out: Activity
[1] = Growth inhibition of human DU145 cells incubated for 48 hrs by sulforhodamine B assay; assay type: functional; conditions: DU-145, 48 h; for CC50: read-out: pLC50 (the source's name) (converted)
Method in brief: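 Cells seeded at 5,000–40,000/well according to doubling time and preincubated 24 h at 37 °C, 5% CO2. Time-zero plates were TCA-fixed. DMSO concentrate was diluted in medium with 50 µg/ml gentamicin to give five concentrations (10-fold or ½ log steps), then exposed 48 h. Cells were TCA-fixed, stained with 0.4% SRB and read at 515 nm. Percent growth was taken against time-zero and control; GI50, TGI and LC50 derived.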

MDA-MB-435 = assay: Growth inhibition of human MDA-MB-435 cells incubated for 48 hrs by sulforhodamine B assay; assay type: functional; conditions: MDA-MB-435, 48 h
Method in brief: (§1)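 Cells were plated at 5,000–40,000 per well according to doubling time and preincubated 24 h at 37 °C in 5% CO2; time-zero plates were then TCA-fixed. Five concentrations (10-fold or ½-log dilutions, DMSO stock) were incubated 48 h. Cells were TCA-fixed, stained with 0.4% SRB and read at 515 nm. GI50 was taken where [(Ti−Tz)/(C−Tz)]×100 = 50.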

[2] = Growth inhibition of human UACC62 cells assessed as cell growth at 10^-5 M incubated for 48 hrs by sulforhodamine B assay; assay type: functional; conditions: UACC-62, 48 h, read-out: Activity
HT-29 = assay: Growth inhibition of human HT-29 cells assessed as cell growth at 10^-5 M incubated for 48 hrs by sulforhodamine B assay; assay type: functional; conditions: HT-29, 48 h, read-out: Activity
[3] = Growth inhibition of human SKOV3 cells assessed as cell growth at 10^-5 M incubated for 48 hrs by sulforhodamine B assay; assay type: functional; conditions: SK-OV-3, 48 h, read-out: Activity
786-0 = assay: Growth inhibition of human 786-0 cells assessed as cell growth at 10^-5 M incubated for 48 hrs by sulforhodamine B assay; assay type: functional; conditions: 786-0, 48 h, read-out: Activity
Method in brief: (§2)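 Five-dose assay: five concentrations from 10-fold or ½-log serial dilutions. Cells are plated at 5,000–40,000 per well according to doubling time, grown 24 h, then exposed 48 h at 37 °C, 5% CO₂. Fixed with cold 50% TCA (final addition) for 60 min at 4 °C and stained with 0.4% SRB in 1% acetic acid. Bound dye is solubilized in 10 mM Tris base and read at 515 nm. GI₅₀ is where [(Ti−Tz)/(C−Tz)]×100 = 50, with a time-zero plate as Tz.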

K562 = assay: Growth inhibition of human K562 cells incubated for 48 hrs by sulforhodamine B assay; assay type: functional; conditions: K562, 48 h; method in brief: as §1
[4] = Growth inhibition of human OVCAR5 cells incubated for 48 hrs by sulforhodamine B assay; assay type: functional; conditions: OVCAR-5, 48 h; method in brief: as §1
[5] = Growth inhibition of human SNB19 cells assessed as cell growth at 10^-6 M incubated for 48 hrs by sulforhodamine B assay; assay type: functional; conditions: SNB-19, 48 h, read-out: Activity
[6] = Growth inhibition of human MOLT4 cells assessed as cell growth at 10^-5 M incubated for 48 hrs by sulforhodamine B assay; assay type: functional; conditions: MOLT-4, 48 h, read-out: Activity
[7] = Growth inhibition of human RPMI8226 cells assessed as cell growth at 10^-4 M incubated for 48 hrs by sulforhodamine B assay; assay type: functional; conditions: RPMI-8226, 48 h, read-out: Activity
[8] = Growth inhibition of human HOP62 cells assessed as cell growth at 10^-6 M incubated for 48 hrs by sulforhodamine B assay; assay type: functional; conditions: HOP-62, 48 h, read-out: Activity
[9] = Growth inhibition of human BT549 cells assessed as cell growth at 10^-7 M incubated for 48 hrs by sulforhodamine B assay; assay type: functional; conditions: BT-549, 48 h, read-out: Activity; method in brief: as §2
NCI-H23 = assay: Growth inhibition of human NCI-H23 cells assessed as cell growth at 10^-6 M incubated for 48 hrs by sulforhodamine B assay; assay type: functional; conditions: NCI-H23, 48 h, read-out: Activity
U-251 = assay: Growth inhibition of human U251 cells assessed as cell growth at 10^-6 M incubated for 48 hrs by sulforhodamine B assay; assay type: functional; conditions: U-251, 48 h, read-out: Activity
NCI/ADR-RES [10] = assay: Growth inhibition of human NCI/ADR-RES cells assessed as cell growth at 10 uM incubated for 48 hrs by sulforhodamine B assay; assay type: functional; conditions: read-out: Activity
NCI/ADR-RES [11] = assay: Growth inhibition of human NCI/ADR-RES cells incubated for 48 hrs by sulforhodamine B assay; assay type: functional; method in brief: as §1
Albumin = Albumin (Bos taurus, UniProt P02769); assay: Binding affinity to bovine serum albumin assessed as binding constant in emission spectra by Benesie-Hildebrand plot analysis; assay type: ADME; conditions: cattle, isolated protein
Sequence of Albumin (P02769 whole entry): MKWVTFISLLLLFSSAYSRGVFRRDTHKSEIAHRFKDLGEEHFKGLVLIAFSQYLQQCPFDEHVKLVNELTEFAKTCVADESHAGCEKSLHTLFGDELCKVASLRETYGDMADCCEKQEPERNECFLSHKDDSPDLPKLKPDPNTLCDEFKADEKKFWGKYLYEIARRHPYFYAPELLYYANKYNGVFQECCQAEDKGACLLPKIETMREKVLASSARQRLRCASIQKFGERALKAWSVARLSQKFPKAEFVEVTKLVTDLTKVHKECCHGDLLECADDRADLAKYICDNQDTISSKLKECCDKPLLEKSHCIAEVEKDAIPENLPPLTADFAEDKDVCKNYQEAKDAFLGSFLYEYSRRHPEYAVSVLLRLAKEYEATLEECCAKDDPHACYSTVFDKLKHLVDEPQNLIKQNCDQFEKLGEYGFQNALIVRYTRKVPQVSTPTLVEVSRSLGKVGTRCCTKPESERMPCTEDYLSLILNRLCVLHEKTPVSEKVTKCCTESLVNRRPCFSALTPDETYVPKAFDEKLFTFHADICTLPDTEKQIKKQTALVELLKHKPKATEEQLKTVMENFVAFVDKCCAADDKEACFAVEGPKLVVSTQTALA
Method in brief: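 BSA, 10 µM, in 0.1 M phosphate buffer pH 7.4, titrated with compound (0–20 µM per the figure; diluted from 10⁻³ mol L⁻¹ DMSO stocks). Run at 300 K in a 1 cm quartz cell. UV spectra taken 200–800 nm after 5 min equilibration; fluorescence excited at 280 nm, emission 351 nm, slit 10 nm. K is the intercept/slope ratio of a linear fit of 1/(A₀−A) or 1/(F₀−F) vs 1/[compound].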

[12] = Growth inhibition of human Hs 578T cells assessed as cell growth at 10^-5 M incubated for 48 hrs by sulforhodamine B assay; assay type: functional; conditions: read-out: Activity
[13] = Growth inhibition of human MOLT4 cells assessed as cell growth at 10^-8 M incubated for 48 hrs by sulforhodamine B assay; assay type: functional; conditions: MOLT-4, 48 h, read-out: Activity
[14] = Growth inhibition of human OVCAR3 cells assessed as cell growth at 10^-6 M incubated for 48 hrs by sulforhodamine B assay; assay type: functional; conditions: OVCAR-3, 48 h, read-out: Activity
[15] = Growth inhibition of human SF539 cells assessed as cell growth at 10^-5 M incubated for 48 hrs by sulforhodamine B assay; assay type: functional; conditions: SF-539, 48 h, read-out: Activity
NCI-H522 = assay: Growth inhibition of human NCI-H522 cells assessed as cell growth at 10^-7 M incubated for 48 hrs by sulforhodamine B assay; assay type: functional; conditions: NCI-H522, 48 h, read-out: Activity
[16] = read-out: LC50 (the source's name)
[17] = read-out: pLC50 (the source's name) (converted)

Fc1ccc(-c2nc(Nc3ccc(-c4nc5ccccc5[nH]4)cc3)nc(N3CCOCC3)n2)cc1
growth at 10 µM (SR): 6.01%
LC50 (50% net cell kill) [1]: > 100 µM
GI50 ([1]; read-out: GI50): 4.53 µM
TGI ([1]; read-out: TGI): > 100 µM
GI50 ([1]; read-out: pGI50 (converted)): 4.57 µM
CC50 [1]: > 100 µM
TGI ([1]; read-out: pTGI (converted)): > 100 µM
GI50 (MDA-MB-435; read-out: GI50): 1.94 µM
TGI (MDA-MB-435; read-out: TGI): 4.04 µM
GI50 (MDA-MB-435; read-out: pGI50 (converted)): 1.95 µM
TGI (MDA-MB-435; read-out: pTGI (converted)): 4.07 µM
growth at 10 µM [2]: -70%
growth at 10 µM (HT-29): -35%
growth at 10 µM [3]: -35%
growth at 10 µM (786-0): -70%
GI50 (K562; read-out: GI50): 2.45 µM
CC50 (K562; [16]): > 100 µM
GI50 (K562; read-out: pGI50 (converted)): 2.45 µM
CC50 (K562; [17]): > 100 µM
GI50 ([4]; read-out: GI50): 2.7 µM
CC50 [4, 16]: > 100 µM
TGI ([4]; read-out: TGI): 8.9 µM
GI50 ([4]; read-out: pGI50 (converted)): 2.69 µM
CC50 [4, 17]: > 100 µM
TGI ([4]; read-out: pTGI (converted)): 8.91 µM
growth at 1 µM [5]: 92%
growth at 10 µM [6]: -23%
growth at 100 µM [7]: -14%
growth at 1 µM [8]: 90%
growth at 0.1 µM [9]: 97%
growth at 1 µM (NCI-H23): 85%
growth at 1 µM (U-251): 70%
growth at 10 µM (NCI/ADR-RES [10]): 34.2%
GI50 (NCI/ADR-RES [11]; read-out: GI50): 3.18 µM
CC50 (NCI/ADR-RES [11]; [16]): > 100 µM
TGI (NCI/ADR-RES [11]; read-out: TGI): 26.7 µM
GI50 (NCI/ADR-RES [11]; read-out: pGI50 (converted)): 3.16 µM
CC50 (NCI/ADR-RES [11]; [17]): > 100 µM
TGI (NCI/ADR-RES [11]; read-out: pTGI (converted)): 26.9 µM
K (Albumin): 7.9 ×10⁴ /M
growth at 10 µM [12]: -13%
growth at 0.01 µM [13]: 98%
growth at 1 µM [14]: 89%
growth at 10 µM [15]: -60%
growth at 0.1 µM (NCI-H522): 97%

c1ccc(-c2nc(Nc3ccc(-c4nc5ccccc5[nH]4)cc3)nc(N3CCOCC3)n2)cc1
growth at 10 µM (SR): 8.94%
LC50 (50% net cell kill) [1]: 5.12 µM
GI50 ([1]; read-out: GI50): 1.21 µM
TGI ([1]; read-out: TGI): 2.49 µM
GI50 ([1]; read-out: pGI50 (converted)): 1.2 µM
CC50 [1]: 5.13 µM
TGI ([1]; read-out: pTGI (converted)): 2.51 µM
GI50 (MDA-MB-435; read-out: GI50): 1.76 µM
CC50 (MDA-MB-435; [16]): 6.11 µM
TGI (MDA-MB-435; read-out: TGI): 3.28 µM
GI50 (MDA-MB-435; read-out: pGI50 (converted)): 1.78 µM
CC50 (MDA-MB-435; [17]): 6.17 µM
TGI (MDA-MB-435; read-out: pTGI (converted)): 3.31 µM
growth at 10 µM [2]: -71%
growth at 10 µM (HT-29): -70%
growth at 10 µM [3]: -62%
growth at 10 µM (786-0): -88%
GI50 (K562; read-out: GI50): 0.295 µM
CC50 (K562; [16]): 8.31 µM
TGI (K562; read-out: TGI): 0.959 µM
GI50 (K562; read-out: pGI50 (converted)): 0.295 µM
CC50 (K562; [17]): 8.32 µM
TGI (K562; read-out: pTGI (converted)): 0.955 µM
GI50 ([4]; read-out: GI50): 2.16 µM
CC50 [4, 16]: 7.49 µM
TGI ([4]; read-out: TGI): 4.02 µM
GI50 ([4]; read-out: pGI50 (converted)): 2.14 µM
CC50 [4, 17]: 7.41 µM
TGI ([4]; read-out: pTGI (converted)): 3.98 µM
growth at 1 µM [5]: 92%
growth at 10 µM [6]: -53%
growth at 100 µM [7]: -37%
growth at 1 µM [8]: 89%
growth at 0.1 µM [9]: 100%
growth at 1 µM (NCI-H23): 93%
growth at 1 µM (U-251): 28%
growth at 10 µM (NCI/ADR-RES [10]): -60.8%
GI50 (NCI/ADR-RES [11]; read-out: GI50): 1.93 µM
CC50 (NCI/ADR-RES [11]; [16]): > 100 µM
TGI (NCI/ADR-RES [11]; read-out: TGI): 5.53 µM
GI50 (NCI/ADR-RES [11]; read-out: pGI50 (converted)): 1.95 µM
CC50 (NCI/ADR-RES [11]; [17]): > 100 µM
TGI (NCI/ADR-RES [11]; read-out: pTGI (converted)): 5.5 µM
K (Albumin): 3.2 ×10⁴ /M
growth at 10 µM [12]: -22%
growth at 0.01 µM [13]: 96%
growth at 1 µM [14]: 81%
growth at 10 µM [15]: -84%
growth at 0.1 µM (NCI-H522): 101%
